# According to the RNAGym collection of RNA variant scans (doi:10.1126/science.aae0568):
# This sample holds only a part of the variants without activity.
# B1: tRNA (parent)
# chain: GUUCCGUUGGCGUAAUGGUAACGCGUCUCCCUCCUAAGGAGAAGACUGCGGGUUCGAGUCCCGUACGGAACG
# Variants of: B1
# Test: yeast fitness relative to wild type (ratio to wild type); higher = fitter; tRNA-Arg(CCU), competitive growth, 37 C, YPD
# Summary of the method: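 The tRNA-Arg(CCU) gene variants were made by chemical synthesis with a 3% per-site mutation rate at 69 sites and inserted at the native genomic locus of Saccharomyces cerevisiae. After pooling, the strains were competed in YPD at 37°C for 24 hours in six parallel replicates. Gene amplicons from the start population and each end population were read by 100-nucleotide paired-end sequencing, and Darwinian fitness relative to wild type was taken from genotype frequency changes. Genotypes needed ≥ 100 starting reads, and estimates < 0.5 were set to 0.5.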
row,Variant,yeast fitness
1,C5A C11G C27A C34U G39A,0.683
2,C4G A15C U19A,≤ 0.5
3,G23C C30G A65C,≤ 0.5
4,U47C G52A C61G,≤ 0.5
5,A21G C31G A69C,0.755
6,A36C U47A G48C U54G,0.544
7,G17A A37C A65C,≤ 0.5
8,C5U C11G U19G C24G C30U C61U,≤ 0.5
9,A36G G63A A69U,0.688
10,G6A C34A A40U G52A A65U A70C,≤ 0.5
11,G10A A21U,0.609
12,C4A G17A G41A C66U,0.508
13,C4U C30A U35C,0.77
14,C30U G52A G68C,≤ 0.5
15,C5U U16A C34A,≤ 0.5
16,C4G C5U A36G U54C A69C,≤ 0.5
17,C49G G52A A69U,0.542
18,U28C U32C,0.935
19,G6A G10A C22G G25C,≤ 0.5
20,U19C C24U A69C,0.789
21,U3C G25C C34U G56A,≤ 0.5
22,G23A G58C C61U,0.554
23,A21C C24G C33A A37G A69C,0.645
24,G6A C49U A57C A65C A70C,≤ 0.5

row,Variant,yeast fitness
1,U59G U64C A65U,≤ 0.5
2,A14G U19G,0.856
3,C27A A36C A40G C62A,≤ 0.5
4,C30U U59A,0.828
5,C5U G18C A65U,0.601
6,C30G C33G C60G A70G,0.544
7,G9C C60U,0.618
8,G17A A43G A45G G48A C62G,≤ 0.5
9,C5U A45G G63A,0.708
10,U26G C27U A69U,0.696
11,C4G C5G U8C G23C C29U A45U G68A,0.59
12,C24U G48A U64A,≤ 0.5
13,C4G C30G G50U C66U,0.588
14,C29U A37U C46U,0.602
15,U2A U8A C11G U54A,≤ 0.5
16,C27U U47G,0.621
17,U13G G39C A69U,0.625
18,C30U U35C A45U A57C,0.534
19,G6A U32C,0.839
20,C5G G23A C34A,0.723
21,A20G U28C G68C,0.664
22,C27G A36U G39C G68C,0.533
23,U19A A37G,0.657
24,U2C A14C G39A,≤ 0.5

row,Variant,yeast fitness
1,U26G C31G A36U G41A A45C,≤ 0.5
2,C5A G17C C49U A57C,≤ 0.5
3,U3G G52C C62A A65C A70U,≤ 0.5
4,G23C U32A,0.565
5,C24U C27A C30U G63U,≤ 0.5
6,G10A C22U G56C A70U,≤ 0.5
7,C11U A45C C62G A65C,≤ 0.5
8,U47C A70U,0.955
9,A14G G23A C27G,≤ 0.5
10,C24G C30G A70G,0.638
11,C5U G9A C61U,0.732
12,C29U C49U C61U,0.532
13,G9A A14G G56A G67A,≤ 0.5
14,A20G A43U C61G,≤ 0.5
15,C4G U7C C24U A65G,0.857
16,C4U C5U C46G,0.515
17,A21U A40G C49G,≤ 0.5
18,C22G G23C A42U,0.573
19,C27A C31A A69U,0.567
20,G6A C27U C30U,0.596
21,C4A C62A,0.675
22,C22U C49A A69G,≤ 0.5
23,G38C A43C,1.12
24,G25C C46U G50A,0.889

row,Variant,yeast fitness
1,C5U C24G U32G A36G C60A A65U,0.535
2,C24U C30U C34U G52A,≤ 0.5
3,C33G G63U U64G,0.665
4,U32A G50A A69U,0.527
5,A14C C22G G25A C31U G58A,≤ 0.5
6,C29U C34G A43U C62U,≤ 0.5
7,C27A C31A C49U G58C C62U U64A,≤ 0.5
8,C5U A36C A43G U54A C55G A69U,≤ 0.5
9,C24G U28C U54A,≤ 0.5
10,G6A C33G C34G A43U C61A,≤ 0.5
11,G18C C31U C46U,≤ 0.5
12,C4G U19C G51A A65G,≤ 0.5
13,A15G C29A G39A C46U,≤ 0.5
14,U28A U32G A69U,≤ 0.5
15,U3A A14C C34A G52A A70G,0.673
16,C27A C34U,0.598
17,C4A A36C A42G,≤ 0.5
18,G17A A43U,0.81
19,U2G G48C,0.849
20,G9C C24G G39C C55U A65C,≤ 0.5
21,C5G A14C G44C,≤ 0.5
22,C22G G23C A43C G50C A70U,0.517
23,C31G C34U G38A,0.53
24,C11U G56A A65C,0.732

row,Variant,yeast fitness
1,C33A G52A,≤ 0.5
2,G12A G23C G25A U59A G63A,≤ 0.5
3,G18U U32C A57G,0.568
4,C60U A70U,0.655
5,A42G A57C U59C C61U,≤ 0.5
6,U26A C31A A37U A43U,≤ 0.5
7,G9A C24U U32G A65C C66G,≤ 0.5
8,U7C A21C C34U C49U A69U,≤ 0.5
9,G51C G68C,0.641
10,A40G G48A C66U,0.769
11,U8A C33U,≤ 0.5
12,A20C A45G,0.853
13,C55U C61A,0.524
14,C61A C66A,0.627
15,U7C A15G G18C C49U,≤ 0.5
16,G6C A14G A20C U64A G67A,0.562
17,C5A U16C U59G C66U,0.533
18,U7A U19A C27A C30U G41C A43U C49A,≤ 0.5
19,G10A C11U U35A C61U,≤ 0.5
20,U8A G25A G48C C62A,≤ 0.5
21,C5U A42G C49U A65C,≤ 0.5
22,A36U G56C A69U,0.669
23,G23A C30U A69G A70G,≤ 0.5
24,C5U C22U A36G,0.749

row,Variant,yeast fitness
1,U2C A14G G17A C46U C60A,≤ 0.5
2,C24U A43C C60A,≤ 0.5
3,C5A C22U G39A A69U,≤ 0.5
4,U2G A43U U47C,0.731
5,C22U C29U C33U A37C C55A,0.615
6,C4G A14C A20C A40G G44C U53C C55A A65U,≤ 0.5
7,G6A G17A C31A C33G G38A,≤ 0.5
8,C11U C34U G38A G44C C66U,≤ 0.5
9,C22G U47G A65C,≤ 0.5
10,G12C C61A A65U,≤ 0.5
11,C4A A14C C24U G25A C34A,0.571
12,G68A A69G,0.827
13,C22G A36U,0.66
14,C31G A42G U47G,0.573
15,U8A U13A C29G A45C G68C A69G,≤ 0.5
16,U8G A70C,0.633
17,C5G A14U U16C G18C U32A C62U,≤ 0.5
18,C5U A20U A45U,0.582
19,C31G U32A C49U C62A,≤ 0.5
20,U19G A37G A57G A70U,≤ 0.5
21,C11A C24U G38C,≤ 0.5
22,C55U C62G C66A,0.53
23,C24G U35C,≤ 0.5
24,A20G C22G C27G C30U C31G G51C G67A A69U,≤ 0.5

row,Variant,yeast fitness
1,A15C C22G U32C G41A,≤ 0.5
2,C5U U28A G41A C66U,0.542
3,C4U U28C C49G,0.598
4,G6A A20G C46U,0.723
5,C11G C29U,0.557
6,U8A C29U G51C C55U,0.526
7,U3A A40G C49U,0.54
8,C22U C31G C49U,0.552
9,A14G C34A G38C,0.676
10,G9C C11U C30G A43C,≤ 0.5
11,G18U U26A G56A G67A,0.578
12,A36G,0.993
13,C4G C22U C34G A36U C61U,≤ 0.5
14,U64A A65C G68A,0.526
15,C11U A20U C29G U47G G63A A70U,≤ 0.5
16,U3C C5G C34U,≤ 0.5
17,A20U A40G G44C G58C,0.574
18,C11U A57G U59C G67A,≤ 0.5
19,G23C U32A C49U,≤ 0.5
20,C4A C5G U8A C30A C62A,≤ 0.5
21,C11A A21C U26G A65G A69C,0.525
22,A21G A40C A42C C66A,≤ 0.5
23,C22U U32G C34U A40G A42G C66U,0.561
